# High-throughput results deposited in PubChem BioAssay by several laboratories.
# Sampled rows, rich in hits. Any-hit rate of the full collection: about 12%.
# Diaphorase act = diaphorase activation or chemical reduction counter-screen; Diaphorase/resazurin coupled assay, resorufin fluorescence, 16 min; stronger effect = higher value; 1 = vehicle wells, 0 = NADH-free wells; activation factor at 20 µM; 0.005% of 190,000 active; AID 1229;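 active = diaphorase activity raised at least twofold by the compound at 20 µM; inactive = activation factor below 2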
#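 Test system: Clostridium kluyveri diaphorase, purified enzyme; input: enzyme 0.07 U/mL final; buffer or medium: 50 mM HEPES pH 7.4 with 4.542 mM MgCl2, 0.005% Tween 20; also added: 0.114 mM NADH and 0.1 mM resazurin, final amounts; schedule: 16 min enzyme reaction, ambient temperature; technique: fluorescence of resorufin, 544 nm excitation, 590 nm emission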
# Cl transport mod = modulators of human KCC2 chloride dependent transport. KCC2 cells, thallium flux FluoZin-2 fluorescence. 2.2% of 190,000 active. AID 1456. B-score of Tl+ flux slope (higher = more flux/activation; lower = inhibition) at 10 µM;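 active = thallium flux slope and its plate-corrected score both differing from the plate sample mean at a set confidence after two filtering rounds, in either direction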;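 also: slope of fluorescence scaled to starting intensity during 10 to 20 s after thallium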
# L major viab = inhibitors of Leishmania major promastigote growth | Leishmania major promastigotes, resazurin fluorescence viability | inhibition, % at 10 µM | 9% of 200,000 active | AID 1063; in the data active = inhibition above about 50%;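 also: promastigotes grown with compound for 44 hours at 28 °C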
# WT yeast gro inh = growth inhibition of WT yeast, mitochondrial fusion screen | 2.1% of 190,000 active | inhibition, % at 10 µM | mitochondrial fusion phenotypic screen, WT strain; in the data active = inhibition above about 58%; tested in S. cerevisiae
# ROMK primary = modulators of human ROMK potassium channel; AID 1918; Tet-inducible ROMK, thallium flux fluorescence; actives lie on both sides; 2% of 130,000 active; B-score at 10 µM;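 active = signal ratio slope over the read window, or its plate-corrected B-score, at least 3 SD from the plate mean, either direction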;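 also: B-score of the F/F0 ratio slope over 7 to 12 s after thallium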
# Target sequence (P48048 whole entry, looked up): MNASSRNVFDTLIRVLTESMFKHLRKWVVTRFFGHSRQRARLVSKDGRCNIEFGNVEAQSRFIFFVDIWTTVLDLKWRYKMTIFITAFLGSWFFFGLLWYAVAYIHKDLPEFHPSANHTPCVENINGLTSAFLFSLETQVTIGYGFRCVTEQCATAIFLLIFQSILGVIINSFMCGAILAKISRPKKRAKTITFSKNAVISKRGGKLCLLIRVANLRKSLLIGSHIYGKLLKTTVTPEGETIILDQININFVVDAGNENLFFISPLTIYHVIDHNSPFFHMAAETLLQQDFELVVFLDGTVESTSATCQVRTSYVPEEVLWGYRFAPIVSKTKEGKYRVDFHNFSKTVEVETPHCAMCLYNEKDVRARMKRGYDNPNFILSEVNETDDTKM
# Diaphorase inh = counter-screen for diaphorase-based assays: diaphorase inhibitors and chemical oxidizers. diaphorase resazurin-to-resorufin fluorescence, NADH, 16 min; bacterial (C. kluyveri) enzyme, not human. inhibition, % at 20 µM. 0.69% of 190,000 active. AID 1217;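 active = primary screen inhibition at 20 µM above a set limit, cut at about 50% in these data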;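 also: plate controls were DMSO with full reaction for no effect and wells lacking NADH for full effect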
#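 Benchmarks: positive control wells lacking NADH, neutral wells with DMSO only. System: bacterial diaphorase enzyme (C. kluyveri). Input: 0.14 U/mL diaphorase, enzyme working solution. Detection: resorufin fluorescence, excitation 544 nm, emission 590 nm. Times: 16-min room-temperature incubation before reading.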
# Starred values were filed as active, the others as inactive; i = inactive; x = not tested or not shown.
SMILES,Diaphorase act,Cl transport mod,L major viab,WT yeast gro inh,ROMK primary,Diaphorase inh
Cc1cc(NC(=S)N(Cc2ccc(Br)cc2)Cc2ccc(C(=O)O)cc2)ccc1Cl,0.8,-2.2,-4,70*,0.0028,20
CN(C)S(=O)(=O)c1cccc(-c2nnc(SCc3ccc4c(c3)OCCO4)o2)c1,0.9,-1.4,-6,28,x,14
Cc1sc2nc(CN3CCCCC3)nc(Cl)c2c1C,1,0.087,13,-5,x,-4
O=C1NC(Cc2c[nH]c3ccccc23)C(=O)N1CCOc1ccc(F)cc1 (stereo not given),1,-0.94,-1,-9,x,0
Cc1ccc(NC(=O)C2CC(Cl)=CCC2C(=O)O)c([N+](=O)[O-])c1 (stereo not given),0.8,0.57,-6,-10,0.52,16
O=C(OCc1nnc(-c2ccccc2)o1)C12CC3CC(CC(Br)(C3)C1)C2,0.9,-0.21,29,70*,-0.26,13
Cn1c(/N=C/c2c(O)ccc3ccccc23)nc2ccccc21,0.2,i,-1,5,x,77*
CC(C)CC(NC(=O)CCl)c1ccccc1 (stereo not given),0.9,-0.84,11,-17,0.73,14
O=[N+]([O-])c1cc(Cl)cc(/C=N\Nc2ccccn2)c1O,0.9,x,98*,-14,x,9
O=C1OC(N2CCN(C/C=C/c3ccccc3)CC2)c2ccccc21 (stereo not given),0.9,0.99,56*,1,x,10
NS(=O)(=O)c1ccc(CCNC(=O)CN2CCCCCC2)cc1,1,1.7,-8,-10,0.69,4
CSc1nc(Sc2ccccc2Cl)c2ccccc2n1,0.8,x,-1,68*,x,20
CCCc1cc(=O)oc2c3c(c4c(c12)OC(C)(C)C=C4)OC(C)C(C)C3O (stereo not given),x,-0.81,x,x,x,x
Cc1ccsc1/C=N/NC(=O)C1CC(=O)N(c2ccccc2)C1 (stereo not given),0.9,-0.076,1,0,x,11
COc1ccc(NC(=O)C(c2cc3c(cc2[N+](=O)[O-])OCO3)N(C)c2ccccc2)cc1 (stereo not given),1,-3.1,81*,9,-0.25,0
c1ccc(C(c2nnnn2C2CCCC2)N2CCN(c3nc4ccccc4s3)CC2)cc1 (stereo not given),0.8,-1.6,95*,39,x,18
CCOCCCNC(=O)CN1C(=O)/C(=C\c2ccc(C)cc2)Sc2ccccc21,1,-4.1,33,22,-1.7,5
CC(C)=CCc1c(O)ccc(C(=O)Cc2ccccc2)c1O,0.8,-0.47,13,81*,0.11,25
c1ccc(-c2nc(NCc3ccco3)c3ccccc3n2)nc1,0.9,-1.7,100*,37,x,9
Cc1ccc(-c2cc(=O)c3cc(C)ccc3[nH]2)cc1,1,1.1,11,-7,1.6,4
CCOc1cc(CNCc2ccccn2)cc(Cl)c1OCC,1.1,-0.33,2,-33,-0.53,-7
COc1ccccc1NS(=O)(=O)c1ccc(NN=C2CCCCC2)c([N+](=O)[O-])c1,0.8,-0.15,-1,11,-0.16,17
O=C(/C=C1\SC(=O)N(CC(=O)Nc2ccc(F)cc2)C1=O)Nc1ccc(Cl)cc1,0.9,0.33,52*,-1,0.18,12
CCOc1cc(NC(=S)NCC2CCCO2)c(OCC)cc1NC(=O)c1cccc(C)c1 (stereo not given),0.9,x,0,14,x,9
Cc1ccc(C(=O)COC(=O)c2cn3ccccc3n2)cc1,1,-0.058,3,-9,0.44,-4
SMILES,Diaphorase act,Cl transport mod,L major viab,WT yeast gro inh,ROMK primary,Diaphorase inh
COc1ccc(C(=O)C[n+]2ccc3c(c2)nc(-c2ccc(OC)cc2OC)n3C)cc1,1,2.1,87*,19,x,4
CCCCc1ccc(-c2csc(/C(C#N)=C\c3ccc(C)o3)n2)cc1,0.7,1.3,-2,-3,x,26
COc1cccc(C2C(C(=O)Nc3nc4ccccc4s3)=C(C)NC3=C2C(=O)CC(C)(C)C3)c1OC (stereo not given),1.1,1.1,58*,26,0.97,-14
COC(=O)[C@@]1(Cc2ccccc2)[C@H]2c3cc(C(=O)N4CCCC4)n(CCSCCO)c3C[C@H]2CN1C(=O)c1ccccc1,0.8,-0.85,9,11,-1.4,19
COc1ccc2[nH]c(=O)c(CNc3cc(C)ccc3C)cc2c1,x,-0.21,x,x,x,x
CCOc1ccc(NC(=S)Nc2cccc3cnccc23)cc1,0.4,1.4,9,58*,0.21,55*
Cc1nc2ccc(S(=O)(=O)NCC(=O)N3CCC(C)CC3)cc2s1,0.9,x,-4,-2,-0.013,8
CCc1ccc(OCC(=O)NC(=S)Nc2ccc(C(=O)O)cc2)cc1,x,-0.24,x,x,x,x
Cc1cccc(NCc2nc3ccccc3n2Cc2ccccc2)c1,0.6,x,30,75*,-0.24,37
O=[N+]([O-])c1ccccc1S(=O)(=O)NCCC1=CCCCC1,0.9,-1.3,0,71*,-0.17,10
Oc1cccc(/C=N/Nc2cc(N3CCCC3)nc(N3CCCC3)n2)c1,0.7,0.43,97*,37,0.78,29
CCNc1nc(NCC)nc(N/N=C/c2ccc(OC)cc2)n1,x,-0.67,x,x,-0.37,x
CN(C(=S)Nc1ccc(Oc2ccccc2)cc1)c1ccc(O)cc1,0.6,-2.2,0,49,-0.52,42
COc1ccc(S(=O)(=O)Nc2cc(Sc3ncn[nH]3)c(O)c3ccccc23)cc1,0.8,-1.6,100*,94*,-6.3*,20
Cc1ccc(NC(=S)N2CCN(CCN3C(=O)c4cccc5cccc(c45)C3=O)CC2)cc1,0.9,-0.67,100*,6,0.44,8
CCN1CCCC1CNC(=O)C1CCN(Cc2nc(-c3cccc(Br)c3)oc2C)CC1 (stereo not given),1.2,0.18,99*,-4,x,-24
Cc1ccc(NC(=S)NCC2CCCO2)cc1C (stereo not given),0.8,-0.16,-6,0,-0.4,20
CCn1c(SCc2ccccc2)nnc1-c1cccnc1,x,1.4,0,-20,1.4,x
COCCn1c(SCC(=O)Nc2cccc(C)c2)nnc1C(C)C,0.9,x,91*,11,x,7
CCCOc1ccccc1NC(=O)/C=C/C(N)=O,0.9,-1.2,101*,51,0.62,12
O=C(COc1ccccc1[N+](=O)[O-])c1ccccc1,0.8,-1.4,99*,-7,-1.9,17
CC(C)CCNC(=S)Nc1ccccc1F,0.9,1.6,52*,-3,0.92,9
Cc1cccc(N=c2c([N+](=O)[O-])nn(-c3ccc(Cl)cc3)n2O)c1,0.8,0.01,79*,48,-0.68,16
